Test results reported in ChEMBL document CHEMBL5724801, “EUbOPEN Chemogenomics Library - Multiplex” (2024).
Where “and” joins values, the source holds several entries; their conditions need not be identical. Equal entries are not always repeated.

System: U2OS
Assay: Multiplex assay against U2OS
Format: toxicity, cell-based
Settings: human
How it was run: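 Phenotypes for tubulin, mitochondrial mass and membrane permeability are expressed as per cents of healthy-nucleus cells. Cells were stained live at seeding with Hoechst33342, BioTracker Green Microtubule Cytoskeleton Dye, MitoTracker Red and Annexin V Alexa Fluor 680, then imaged after compound addition on a CQ1 microscope at 37°C and 5% CO2. Machine-learning gating in CellPathfinder separated Hoechst high-intensity objects from normal cells, divided normal cells by nuclear state (healthy, pyknosed, fragmented) and divided pyknosed cells into mitotic or apoptotic.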

[1] = 12 h, 1 µM, compound concentration 1 uM
[2] = 12 h, 10 µM, compound concentration 10 uM
[3] = 24 h, 1 µM, compound concentration 1 uM
[4] = 24 h, 10 µM, compound concentration 10 uM
[5] = 48 h, 1 µM, compound concentration 1 uM
[6] = 48 h, 10 µM, compound concentration 10 uM

CC(N)C1CCC(C(=O)Nc2ccncc2)CC1 (stereo unspecified)
Population Apoptotic (%) [1]: 33.33% and 18.75% | Population Fragmented Nuclei (%) [1]: 1.02% and 1.57% | Population Healthy Nuclei (%) [1]: 90.39% and 81.68% | Population Hoechst High Intensity Objects (%) [1]: 0% | Population Membrane Permeable-Phenotype (%) [1]: 0.68% and 1.28% | Population Mitochondria Different-Phenotype (%) [1]: 0.68% and 3.21% | Population Mitotic Cells (%) [1]: 66.67% and 81.25% | Population Normal (%) [1]: 100% | Population Pyknosed Nuclei (%) [1]: 8.59% and 16.75% | Population Tubulin-Different-Phenotype (%) [1]: 0.23% and 0.64% | Total Cell Count [1]: 489 and 191 | Population Apoptotic (%) [2]: 31.03% and 27.78% | Population Fragmented Nuclei (%) [2]: 0.73% and 1.2% | Population Healthy Nuclei (%) [2]: 92.2% and 87.95% | Population Hoechst High Intensity Objects (%) [2]: 0% | Population Membrane Permeable-Phenotype (%) [2]: 1.32% and 1.37% | Population Mitochondria Different-Phenotype (%) [2]: 0% and 11.64% | Population Mitotic Cells (%) [2]: 68.97% and 72.22% | Population Normal (%) [2]: 100% | Population Pyknosed Nuclei (%) [2]: 7.07% and 10.84% | Population Tubulin-Different-Phenotype (%) [2]: 0.79% and 0.68% | Total Cell Count [2]: 410 and 166 | Population Apoptotic (%) [3]: 41.18% and 41.67% | Population Fragmented Nuclei (%) [3]: 2.2% and 3.47% | Population Healthy Nuclei (%) [3]: 90.32% and 87.26% | Population Hoechst High Intensity Objects (%) [3]: 0% | Population Membrane Permeable-Phenotype (%) [3]: 0.65% and 1.33% | Population Mitochondria Different-Phenotype (%) [3]: 0.16% and 3.1% | Population Mitotic Cells (%) [3]: 58.82% and 58.33% | Population Normal (%) [3]: 100% | Population Pyknosed Nuclei (%) [3]: 7.48% and 9.27% | Population Tubulin-Different-Phenotype (%) [3]: 0.81% and 0.88% | Total Cell Count [3]: 682 and 259 | Population Apoptotic (%) [4]: 32.08% and 28.57% | Population Fragmented Nuclei (%) [4]: 1.38% and 0% | Population Healthy Nuclei (%) [4]: 89.48% and 85.29% | Population Hoechst High Intensity Objects (%) [4]: 0% | Population Membrane Permeable-Phenotype (%) [4]: 0.19% and 1.48% | Population Mitochondria Different-Phenotype (%) [4]: 0.19% and 6.9% | Population Mitotic Cells (%) [4]: 67.92% and 71.43% | Population Normal (%) [4]: 100% | Population Pyknosed Nuclei (%) [4]: 9.14% and 14.71% | Population Tubulin-Different-Phenotype (%) [4]: 0.19% and 0.49% | Total Cell Count [4]: 580 and 238 | Population Apoptotic (%) [5]: 48.51% and 53.33% | Population Fragmented Nuclei (%) [5]: 2.96% and 2.17% | Population Healthy Nuclei (%) [5]: 89.37% and 88.07% | Population Hoechst High Intensity Objects (%) [5]: 0% | Population Membrane Permeable-Phenotype (%) [5]: 1.02% and 1.48% | Population Mitochondria Different-Phenotype (%) [5]: 0.08% and 2.46% | Population Mitotic Cells (%) [5]: 51.49% and 46.67% | Population Normal (%) [5]: 100% | Population Pyknosed Nuclei (%) [5]: 7.67% and 9.76% | Population Tubulin-Different-Phenotype (%) [5]: 0.51% and 0.25% | Total Cell Count [5]: 1317 and 461 | Population Apoptotic (%) [6]: 45.33% and 46.15% | Population Fragmented Nuclei (%) [6]: 3.3% and 1% | Population Healthy Nuclei (%) [6]: 89.84% and 86% | Population Hoechst High Intensity Objects (%) [6]: 0.18% and 0% | Population Membrane Permeable-Phenotype (%) [6]: 0.82% and 1.45% | Population Mitochondria Different-Phenotype (%) [6]: 0.1% and 4.94% | Population Mitotic Cells (%) [6]: 54.67% and 53.85% | Population Normal (%) [6]: 99.82% and 100% | Population Pyknosed Nuclei (%) [6]: 6.87% and 13% | Population Tubulin-Different-Phenotype (%) [6]: 0.1% and 0.29% | Total Cell Count [6]: 1094 and 400

COc1ccc(CC(=O)NC(N/C(=N/C#N)Nc2cccc3ncccc23)C(C)(C)C)cc1OC (stereo unspecified)
Population Apoptotic (%) [1]: 40.91% and 47.06% | Population Fragmented Nuclei (%) [1]: 2.4% and 0.62% | Population Healthy Nuclei (%) [1]: 91.73% and 88.89% | Population Hoechst High Intensity Objects (%) [1]: 0% | Population Membrane Permeable-Phenotype (%) [1]: 1.16% and 5.56% | Population Mitochondria Different-Phenotype (%) [1]: 0.87% and 4.86% | Population Mitotic Cells (%) [1]: 59.09% and 52.94% | Population Normal (%) [1]: 100% | Population Pyknosed Nuclei (%) [1]: 5.87% and 10.49% | Population Tubulin-Different-Phenotype (%) [1]: 0.87% and 0.69% | Total Cell Count [1]: 375 and 162 | Population Apoptotic (%) [2]: 51.35% and 40% | Population Fragmented Nuclei (%) [2]: 1.67% and 2.27% | Population Healthy Nuclei (%) [2]: 88.02% and 82.58% | Population Hoechst High Intensity Objects (%) [2]: 0% | Population Membrane Permeable-Phenotype (%) [2]: 1.27% and 3.67% | Population Mitochondria Different-Phenotype (%) [2]: 0.63% and 8.26% | Population Mitotic Cells (%) [2]: 48.65% and 60% | Population Normal (%) [2]: 100% | Population Pyknosed Nuclei (%) [2]: 10.31% and 15.15% | Population Tubulin-Different-Phenotype (%) [2]: 1.58% and 0.92% | Total Cell Count [2]: 359 and 132 | Population Apoptotic (%) [3]: 33.33% and 61.54% | Population Fragmented Nuclei (%) [3]: 1.96% and 2.31% | Population Healthy Nuclei (%) [3]: 85.66% and 85.65% | Population Hoechst High Intensity Objects (%) [3]: 0% | Population Membrane Permeable-Phenotype (%) [3]: 1.15% and 3.78% | Population Mitochondria Different-Phenotype (%) [3]: 0.46% and 6.49% | Population Mitotic Cells (%) [3]: 66.67% and 38.46% | Population Normal (%) [3]: 100% | Population Pyknosed Nuclei (%) [3]: 12.38% and 12.04% | Population Tubulin-Different-Phenotype (%) [3]: 0.92% and 0% | Total Cell Count [3]: 509 and 216 | Population Apoptotic (%) [4]: 35.56% and 50% | Population Fragmented Nuclei (%) [4]: 1.44% and 1.79% | Population Healthy Nuclei (%) [4]: 89.32% and 87.5% | Population Hoechst High Intensity Objects (%) [4]: 0% | Population Membrane Permeable-Phenotype (%) [4]: 1.61% and 2.04% | Population Mitochondria Different-Phenotype (%) [4]: 0.46% and 4.08% | Population Mitotic Cells (%) [4]: 64.44% and 50% | Population Normal (%) [4]: 100% | Population Pyknosed Nuclei (%) [4]: 9.24% and 10.71% | Population Tubulin-Different-Phenotype (%) [4]: 2.07% and 0.68% | Total Cell Count [4]: 487 and 168 | Population Apoptotic (%) [5]: 60.47% and 47.73% | Population Fragmented Nuclei (%) [5]: 1.92% and 2.62% | Population Healthy Nuclei (%) [5]: 88.91% and 85.86% | Population Hoechst High Intensity Objects (%) [5]: 0% | Population Membrane Permeable-Phenotype (%) [5]: 0.36% and 2.13% | Population Mitochondria Different-Phenotype (%) [5]: 0.36% and 2.74% | Population Mitotic Cells (%) [5]: 39.53% and 52.27% | Population Normal (%) [5]: 100% | Population Pyknosed Nuclei (%) [5]: 9.17% and 11.52% | Population Tubulin-Different-Phenotype (%) [5]: 0.96% and 0.61% | Total Cell Count [5]: 938 and 382 | Population Apoptotic (%) [6]: 53.62% and 57.5% | Population Fragmented Nuclei (%) [6]: 3.32% and 2.81% | Population Healthy Nuclei (%) [6]: 89.53% and 83.16% | Population Hoechst High Intensity Objects (%) [6]: 0% | Population Membrane Permeable-Phenotype (%) [6]: 0.93% and 3.38% | Population Mitochondria Different-Phenotype (%) [6]: 0.35% and 2.53% | Population Mitotic Cells (%) [6]: 46.38% and 42.5% | Population Normal (%) [6]: 100% | Population Pyknosed Nuclei (%) [6]: 7.15% and 14.04% | Population Tubulin-Different-Phenotype (%) [6]: 1.62% and 0.84%

CCCn1c(=O)c2[nH]c(C3CCCC3)nc2n(CCC)c1=O [1,3-DIPROPYL-8-CYCLOPENTYLXANTHINE [DPCPX]]
Population Apoptotic (%) [1]: 87% and 93% | Population Fragmented Nuclei (%) [1]: 25% and 15% | Population Healthy Nuclei (%) [1]: 64% and 72% | Population Hoechst High Intensity Objects (%) [1]: 1% and 0% | Population Membrane Permeable-Phenotype (%) [1]: 1% and 7% | Population Mitochondria Different-Phenotype (%) [1]: 3% and 4% | Population Mitotic Cells (%) [1]: 12% and 6% | Population Normal (%) [1]: 98% and 100% | Population Pyknosed Nuclei (%) [1]: 9% and 12% | Population Tubulin-Different-Phenotype (%) [1]: 1% and 5% | Total Cell Count [1]: 250 and 125 | Population Apoptotic (%) [2]: 68% and 100% | Population Fragmented Nuclei (%) [2]: 30% and 21% | Population Healthy Nuclei (%) [2]: 60% and 69% | Population Hoechst High Intensity Objects (%) [2]: 2% and 3% | Population Membrane Permeable-Phenotype (%) [2]: 5% and 6% | Population Mitochondria Different-Phenotype (%) [2]: 1% and 9% | Population Normal (%) [2]: 97% and 96% | Population Pyknosed Nuclei (%) [2]: 9% and 8% | Population Tubulin-Different-Phenotype (%) [2]: 3% | Total Cell Count [2]: 206 and 96 | Population Apoptotic (%) [3]: 83% and 87% | Population Fragmented Nuclei (%) [3]: 24% and 13% | Population Healthy Nuclei (%) [3]: 68% and 74% | Population Hoechst High Intensity Objects (%) [3]: 3% and 2% | Population Membrane Permeable-Phenotype (%) [3]: 5% and 8% | Population Mitochondria Different-Phenotype (%) [3]: 3% | Population Mitotic Cells (%) [3]: 16% and 12% | Population Normal (%) [3]: 96% and 97% | Population Pyknosed Nuclei (%) [3]: 7% and 11% | Population Tubulin-Different-Phenotype (%) [3]: 4% | Total Cell Count [3]: 261 and 138 | Population Apoptotic (%) [4]: 89% and 100% | Population Fragmented Nuclei (%) [4]: 27% and 21% | Population Healthy Nuclei (%) [4]: 64% and 71% | Population Hoechst High Intensity Objects (%) [4]: 2% and 4% | Population Membrane Permeable-Phenotype (%) [4]: 7% and 3% | Population Mitochondria Different-Phenotype (%) [4]: 0% and 3% | Population Mitotic Cells (%) [4]: 10% and 0% | Population Normal (%) [4]: 97% and 95% | Population Pyknosed Nuclei (%) [4]: 8% and 6% | Population Tubulin-Different-Phenotype (%) [4]: 0% | Total Cell Count [4]: 234 and 120 | Population Apoptotic (%) [5]: 86% and 92% | Population Fragmented Nuclei (%) [5]: 20% and 17% | Population Healthy Nuclei (%) [5]: 69% | Population Hoechst High Intensity Objects (%) [5]: 1% and 2% | Population Membrane Permeable-Phenotype (%) [5]: 3% and 8% | Population Mitochondria Different-Phenotype (%) [5]: 1% and 4% | Population Mitotic Cells (%) [5]: 13% and 8% | Population Normal (%) [5]: 98% and 97% | Population Pyknosed Nuclei (%) [5]: 10% and 13% | Population Tubulin-Different-Phenotype (%) [5]: 2% and 3% | Total Cell Count [5]: 364 and 196 | Population Apoptotic (%) [6]: 77% and 100% | Population Fragmented Nuclei (%) [6]: 24% and 19% | Population Healthy Nuclei (%) [6]: 62% and 73% | Population Hoechst High Intensity Objects (%) [6]: 2% and 3% | Population Membrane Permeable-Phenotype (%) [6]: 4% and 5% | Population Mitochondria Different-Phenotype (%) [6]: 1% and 3% | Population Mitotic Cells (%) [6]: 22% and 0% | Population Normal (%) [6]: 97% and 96% | Population Pyknosed Nuclei (%) [6]: 12% and 6% | Population Tubulin-Different-Phenotype (%) [6]: 3% and 0% | Total Cell Count [6]: 322 and 165
